High-throughput results (PubChem)
OXTR agonist – human OXTR agonism | activation, % at 3 µM | P30559 | 0.32% of 320,000 active | CHO-OTR cells, Fluo-8 calcium fluorescence; normalized: DMSO 0%, oxytocin 100%;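 active means activation above the mean of all tested compounds plus 3 SD, cutoff set per screening run, cut at about 20% in these data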;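 further: peak over basal fluorescence ratio from a 100 s FLIPR kinetic read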
OX1R antag-1 – antagonists of human orexin 1 receptor (OX1R) | O43613 | OX1R-expressing cells, FRET antagonist read-out | inhibition, % at 6.6 µM | 1.8% of 330,000 active; in the data active means inhibition mostly above about 38%, no sharp cut-off; inactive means mostly below about 40%
V1aR counter – V1a receptor agonism, counter-screen for OXTR agonists | P37288 | CHO-V1R cells, Fluo-8 calcium fluorescence, agonist mode; 0% DMSO, 100% 3 nM vasopressin | activation, % at 3 µM | 0.25% of 320,000 active | AID 2797;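 active means activation above the mean activation of all tested compounds plus 3 SD, per screening run, cut at about 20% in these data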;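 further: signal is peak over basal fluorescence ratio across a 100 second FLIPR read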
Target sequence (P37288 whole entry, looked up): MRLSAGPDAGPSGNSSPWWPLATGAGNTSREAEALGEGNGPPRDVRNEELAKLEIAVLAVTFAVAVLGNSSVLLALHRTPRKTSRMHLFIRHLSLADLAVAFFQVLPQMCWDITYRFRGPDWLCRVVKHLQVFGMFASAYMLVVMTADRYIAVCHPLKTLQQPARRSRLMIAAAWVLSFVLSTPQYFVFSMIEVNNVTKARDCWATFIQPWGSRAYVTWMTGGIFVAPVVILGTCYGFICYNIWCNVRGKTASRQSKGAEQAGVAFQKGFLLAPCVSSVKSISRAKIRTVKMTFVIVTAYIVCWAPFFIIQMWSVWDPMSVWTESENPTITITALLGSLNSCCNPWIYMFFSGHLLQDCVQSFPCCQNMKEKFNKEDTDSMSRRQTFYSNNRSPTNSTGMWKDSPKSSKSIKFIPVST
CHO parental Ca – counter-screen for OX1R antagonists: effect in parental CHO cells. parental CHO-K1, ATP-induced calcium, Fluo-8 fluorescence. inhibition, % at 5.6 µM. 0.63% of 330,000 active;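 active means inhibition above that plate's mean sample inhibition plus 3 SD, cut at about 26% in these data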
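Material: Parental CHO cells | Reagent: ATP | Compound dosing: Single nominal dose of 5.6 µM per compound | Detection: Intracellular calcium via Fluo-8 no-wash fluorescent dye | Read-out: % inhibition of ATP-induced calcium mobilization | Benchmarks: Low control ATP plus DMSO, high control DMSO only | Replicates: Singlicate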
OX1R antag-2 – antagonists of human orexin 1 receptor; O43613; CHO/OX1R cells, Fluo-8 calcium fluorescence, orexin A; inhibition, % at 5 µM; 0.43% of 330,000 active;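 active means inhibition above its plate's threshold, mean inhibition of all tested compounds on the plate plus 3 SD, cut at about 37% in these data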
OXTR potentiate – potentiators of human oxytocin receptor | CHO-OTR cells, Fluo-8 calcium fluorescence, potentiator mode; 0% = oxytocin EC15, 100% = EC100 | activation, % at 3 µM | 0.061% of 320,000 active | AID 2445;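 active means activation above that plate's cutoff, the mean activation of tested compounds plus 3 SD, cut at about 6.6% in these data, passing the limit was not always enough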
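Measured by – Fluo-8 calcium dye fluorescence · Test system – human OTR in CHO cells · Dosing – one concentration, 3.0 µM compound · Controls – EC15 oxytocin alone as 0%, 75 nM oxytocin as 100% · Evaluation – normalized max/min fluorescence ratio, % activation · Timing – 6 min pre-incubation, 100 s read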
OX1R Ca confirm – confirmation of human orexin 1 receptor antagonists; AID 492963; CHO/OX1R cells, orexin A calcium Fluo-8 fluorescence; inhibition, % at 5 µM; 38% of 1,100 active; shares compounds with OX1R antag-2; in the data active means inhibition above about 29%
CHO Ca counter – counter-screen: parental CHO calcium response change, triplicate; shares compounds with OX1R antag-2; 9.3% of 1,100 active; inhibition, % at 5.6 µM; parental CHO-K1, ATP-induced calcium, Fluo-8 fluorescence;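 active means inhibition above a per-plate limit, the mean inhibition of that plate's test compounds plus 3 SD, cut at about 25% in these data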
Large screens that a line does not name were inactive (follow-up assays come after a bar, where shown). Shown are actives, neighbours in structure and some others; about 2.7% of the full set was active somewhere.

N#CCc1ccc(NC(=O)Nc2cccc(Cl)c2)cc1	none | OX1R Ca confirm inactive | CHO Ca counter 34
Cc1ccc(C)c(OCCC(=O)NNC(=O)c2ccccc2)c1	none | OX1R Ca confirm inactive | CHO Ca counter inactive
COc1cccc(/C=C/C(=O)OCC(=O)c2c(N)n(C)c(=O)n(C)c2=O)c1	none
Cc1cccc2c1cnn2C(=O)CCC(=O)NCc1ccc(F)cc1	OX1R antag-2 50 | OX1R Ca confirm inactive | CHO Ca counter inactive
CCc1noc(C)c1C(=O)Oc1ccc(N(C)S(=O)(=O)c2ccc(C)cc2)cc1	OX1R antag-2 55 | OX1R Ca confirm inactive | CHO Ca counter inactive
Cc1ccc(-c2nnc(COC(=O)c3cccs3)o2)cc1	none
CN(C)c1ccc(C(=O)C(=O)c2ccccc2)cc1	none
COc1ccc(C[C@H]2CN3C(=NC[C@H]3Cc3ccccc3)N2CCNC(=O)c2ccc(C)c(Br)c2)cc1	none | OX1R Ca confirm 32 | CHO Ca counter inactive
CC(=O)N(CN1C(=O)c2ccccc2C1=O)c1cccc(C)c1	none
Cc1cccc(NC(=S)NCc2ccccc2Cl)c1C	OX1R antag-2 66 | OX1R Ca confirm inactive | CHO Ca counter inactive
Cc1c(NC(=O)/C(C#N)=C/c2ccccc2)c(=O)n(-c2ccccc2)n1C	none
COc1ccc(-n2c(=S)[nH]c3cc(C(=O)Nc4ccc(C)c(F)c4)ccc3c2=O)c(OC)c1	none | OX1R Ca confirm inactive | CHO Ca counter inactive
CCCN1C(=O)c2cccc3c(N4CCCCC4)ccc(c23)C1=O	none
CCN(CC)c1ccc(/C=c2/sc3nnc(-c4ccccc4C)n3c2=O)cc1	none | OX1R Ca confirm 44 | CHO Ca counter 40
Cc1ccc(NC(=O)Cn2nc(C(=O)O)c3ccccc3c2=O)cc1S(=O)(=O)N1CCCCC1	OX1R antag-2 40.9 | OX1R Ca confirm inactive | CHO Ca counter inactive
NNC(=O)c1cc2c(N3CCC(Cc4ccccc4)CC3)ncnc2s1	none | OX1R Ca confirm inactive | CHO Ca counter inactive
COC(=O)c1cccc(NC(=O)/C=C/c2cccc([N+](=O)[O-])c2)c1	none
N#Cc1ccccc1NC(=O)Nc1cccc(Cl)c1	none
Cc1ccc(S(=O)(=O)n2ccc3c(OCCOCCSCC(NC(=O)OC(C)(C)C)C(=O)O)cccc32)cc1 (stereo unspecified)	none
O=C1NC(=S)S/C1=C\c1coc2ccc(O)cc2c1=O	none
O=C(Nc1cccc(Cl)c1)Nc1nc(-c2ccc(Cl)cc2)cs1	none | OX1R Ca confirm inactive | CHO Ca counter 60.1
COc1ccc(/C=C2\SC(=O)NC2=S)cc1OC	OXTR agonist 29, V1aR counter 36 | OX1R Ca confirm inactive | CHO Ca counter inactive
Cc1cc(C)cc(N(CC(=O)Nc2ccc(-c3nc4ccc(C)cc4s3)cc2)S(C)(=O)=O)c1	OX1R antag-2 37 | OX1R Ca confirm inactive | CHO Ca counter inactive
COc1ccc(OCC(=O)NC2CCCN(Cc3ccc(Cl)cc3)C2)cc1 (stereo unspecified)	none
O=C(CCCCCNC(=O)c1ccccc1)C[N+](=O)[O-]	none
CCOC(=O)C1CCCN(S(=O)(=O)c2cccc3nsnc23)C1 (stereo unspecified)	none
COC(=O)c1cc2ccccc2oc1=O	none
Cc1ccc2c(c1)N(CCC(=O)NC1CCCCC1)C(=O)CO2	none
Cc1ccc(Cn2c(O)c(N=O)c3ccccc32)cc1	none
COCc1cc(C)nc(SCC(=O)Nc2cccc3cccnc23)c1C#N	OX1R antag-1 52.5
N#Cc1ccc(-c2cccnc2)nc1SCC(=O)c1ccccc1	OX1R antag-2 53 | OX1R Ca confirm inactive | CHO Ca counter inactive
COc1ccc2nc(SCC(=O)NCc3ccc(F)cc3)[nH]c2c1	none
COC(=O)c1cc(NC(=S)NCc2ccc(Cl)cc2)cc(C(=O)OC)c1	none
CC(C)(C)c1ccc(S(=O)(=O)N(CCCN2CCOCC2)Cc2cccs2)cc1	OX1R antag-2 103 | OX1R Ca confirm inactive | CHO Ca counter inactive
Cc1cc(S(=O)(=O)Nc2ccc(C(=O)NCC3(N4CCCCC4)CCCCC3)cc2)ccc1F	none
Cc1cccc(N=Nc2c(N)n[nH]c2-c2ccc(Cl)cc2)c1	none | OX1R Ca confirm inactive | CHO Ca counter inactive
COc1cccc(CN2C(=O)C(C)N(C(=O)c3c(F)cccc3F)c3ccccc32)c1 (stereo unspecified)	none | OX1R Ca confirm inactive | CHO Ca counter inactive
C=C(C)COc1ccc2c(C)c(CC(=O)OC)c(=O)oc2c1C	none | OX1R Ca confirm inactive | CHO Ca counter inactive
CCOC(=O)NC(c1ccc(C(C)C)cc1)C(Cl)(Cl)Cl (stereo unspecified)	OX1R antag-2 41.8 | OX1R Ca confirm inactive | CHO Ca counter inactive
O=C(NCc1ccc(C(F)(F)F)cc1)c1ccc2c(c1)S(=O)(=O)c1ccccc1C2=O	none
COc1cccc(CNC(=O)c2ccc(C)c(S(=O)(=O)N3CCCCC3)c2)c1	none
O=S(=O)(NC1CCCCC1)c1cccc2nsnc12	none
CCOC(=O)[C@@H](C)N(Cc1ccc(OC)cc1)S(=O)(=O)N(Cc1ccccc1)[C@H](C(=O)OC)C(C)C	OX1R antag-2 50 | OX1R Ca confirm inactive | CHO Ca counter 58
COc1cccc(NC(=O)CN(C)C(=O)CCNS(=O)(=O)c2ccc(C)cc2)c1	none
CCCCNC(=O)CCn1c(=O)c2ccccc2n(Cc2ccccc2C)c1=O	none
O=C(CSc1nnc(NC(=O)C2CC2)s1)Nc1ccc(F)cc1F	none
O=C(O)c1cc(-c2ccc(-c3ccc(F)cc3)o2)nc2ccccc12	none
CC(C)OC(=O)NCCOC(=O)Nc1ccc(Cl)cc1	none | OX1R Ca confirm inactive | CHO Ca counter inactive
N=c1c(C(=O)NCC2CCCO2)cc2c(=O)n3ccccc3nc2n1C1CCCCC1 (stereo unspecified)	none
Cc1cccc(C(=O)N2CCCC(CCC(=O)N3CCN(c4ccccn4)CC3)C2)c1 (stereo unspecified)	none
